Assay results collected from several papers.
Protocols differ between the studies behind these lines.
Organism: Escherichia coli
Read-out: microbial growth

Structure (SMILES) | technique | strain | time | MIC
CN(C)[C@@H]1C(O)=C(C(N)=O)C(=O)[C@@]2(O)C(O)=C3C(=O)c4c(O)cccc4[C@@](C)(O)[C@H]3C[C@@H]12 | broth dilution | ATCC25922 |  | 16 µg/mL
CC1(C)S[C@@H]2[C@H](NC(=O)[C@H](N)c3ccccc3)C(=O)N2[C@H]1C(=O)O |  |  | 24 h | 5 to 10 µM
C[C@H]1COc2c(N3CCN(C)CC3)c(F)cc3c(=O)c(C(=O)O)cn1c23 |  | BW25113 |  | 0.16 µg/mL
Cc1nn(-c2ccccc2)c2c1C(c1ccc(Cl)cc1)N(C(=O)c1ccncc1)N2 (stereo not drawn) |  | MTCC739 | 24 h | > 100 µg/mL
CC(C)(O/N=C(\C(=O)N[C@@H]1C(=O)N2C(C(=O)[O-])=C(C[n+]3ccccc3)CS[C@H]12)c1csc(N)n1)C(=O)O | broth dilution | ATCC25922 | 20 h | < 0.5 µg/mL
Cc1nn(-c2ccccc2)c2c1C(c1ccc([N+](=O)[O-])cc1)N(C(=O)c1ccncc1)N2 (stereo not drawn) |  | MTCC739 | 24 h | 32 µg/mL
CC(C)(O/N=C(\C(=O)N[C@@H]1C(=O)N2C(C(=O)[O-])=C(C[n+]3ccccc3)CS[C@H]12)c1csc(N)n1)C(=O)O | broth dilution |  |  | 0.125 µg/mL
Cc1[nH]c(C(=O)Nc2ccc(C(=O)NCC(=O)O)cc2N2CC[C@@H](N)C2)c(Cl)c1Cl.Cl | broth dilution | ATCC25922 |  | > 32 µg/mL
Nc1ccccc1OC(=O)C=Cc1ccc(O)c(O)c1 | broth dilution | ATCC25922 |  | 8 µg/mL
CC(C)(C)OC(=O)N[C@H]1CCN(c2cc(C(=O)NCC(=O)O)ccc2NC(=O)c2cc(Br)c(Br)[nH]2)C1 | broth dilution | ATCC25922 |  | > 32 µg/mL
CC(O)CSc1nnc(-c2cc3c(ccc4ccccc43)o2)n1-c1ccccc1 (stereo not drawn) |  |  |  | 16000 µg/mL
Cc1[nH]c(C(=O)Nc2ccc(-c3n[nH]c(=O)o3)cc2N2CC[C@H](N)C2)c(Cl)c1Cl.Cl | broth dilution | ATCC25922 |  | 8 µg/mL
Cc1nn(-c2ccccc2)c2c1C(c1ccc(N(C)C)cc1)N(C(=O)c1ccncc1)N2 (stereo not drawn) |  | MTCC739 | 24 h | > 100 µg/mL
Cc1[nH]c(C(=O)Nc2ccc(C(=O)NCC(=O)O)cc2N2CC[C@H](NC(=O)OC(C)(C)C)C2)c(Cl)c1Cl | broth dilution | ATCC25922 |  | > 32 µg/mL
COc1ccc(C2c3c(C)nn(-c4ccccc4)c3NN2C(=O)c2ccncc2)cc1 (stereo not drawn) |  | MTCC739 | 24 h | 32 µg/mL
CC(C)NCC(COc1cccc2ccccc12)OC(=O)C=Cc1ccc(O)c(O)c1 (stereo not drawn) | broth dilution | ATCC25922 |  | 64 µg/mL
CC1(C)S[C@@H]2[C@H](NC(=O)[C@H](N)c3ccc(O)cc3)C(=O)N2[C@H]1C(=O)O | broth dilution |  |  | ≤ 0.06 µg/mL
Cl.N[C@@H]1CCN(c2cc(C(=O)NCC(=O)O)ccc2NC(=O)c2cc(Br)c(Br)[nH]2)C1 | broth dilution | ATCC25922 |  | > 32 µg/mL
C[C@H]1[C@H](NC(=O)/C(=N\OC(C)(C)C(=O)O)c2csc(N)n2)C(=O)N1S(=O)(=O)O | broth dilution |  |  | ≤ 0.06 µg/mL
O=C(O)c1cn(C2CC2)c2cc(N3CCNCC3)c(F)cc2c1=O |  | MTCC739 | 24 h | 32 µg/mL
NCC[C@H](O)C(=O)N[C@@H]1C[C@H](N)[C@@H](O[C@H]2O[C@H](CN)[C@@H](O)[C@H](O)[C@H]2O)[C@H](O)[C@H]1O[C@H]1O[C@H](CO)[C@@H](O)[C@H](N)[C@H]1O | broth dilution |  |  | ≤ 1 µg/mL
CC(O)CSc1nnc(Cn2cnc3c2c(=O)n(C)c(=O)n3C)n1-c1ccccc1 (stereo not drawn) |  |  |  | 15000 µg/mL
Cc1[nH]c(C(=O)Nc2ccc(C(=O)NCC(=O)O)cc2N2CCNCC2)c(Cl)c1Cl.Cl | broth dilution | ATCC25922 |  | > 32 µg/mL
CC(O)CSc1nnc(-c2cc3ccccc3o2)n1-c1ccccc1 (stereo not drawn) |  |  |  | 10000 µg/mL
Cl.O=C(O)CNC(=O)c1ccc(NC(=O)c2cc(Br)c(Br)[nH]2)c(N2CCNCC2)c1 | broth dilution | ATCC25922 |  | > 32 µg/mL
C[C@@H](O)[C@H]1C(=O)N2C(C(=O)O)=C(S[C@@H]3CN[C@H](C(=O)N(C)C)C3)[C@H](C)[C@H]12 | broth dilution |  |  | ≤ 0.06 µg/mL
O=C(C=Cc1ccc(O)c(O)c1)OCc1ccccc1 | broth dilution | ATCC25922 |  | 8 µg/mL
Cc1[nH]c(C(=O)Nc2ccc(-c3n[nH]c(=O)o3)cc2N2CCC[C@H](N)C2)c(Cl)c1Cl.Cl | broth dilution | ATCC25922 |  | 16 µg/mL
CCC(C)CCCC(=O)N[C@@H](CCN)C(=O)N[C@H](C(=O)N[C@@H](CCN)C(=O)N[C@H]1CCNC(=O)[C@H]([C@@H](C)O)NC(=O)[C@H](CCN)NC(=O)[C@H](CCN)NC(=O)[C@H](CC(C)C)NC(=O)[C@@H](CC(C)C)NC(=O)[C@H](CCN)NC1=O)[C@@H](C)O (stereo partly drawn) | broth dilution |  |  | 0.25 µg/mL
O=C(C=Cc1ccc(O)c(O)c1)Oc1cccc2cccnc12 | broth dilution | ATCC25922 |  | 4 µg/mL
